From ChEMBL document CHEMBL1240439, “Synthesis and docking studies of novel benzopyran-2-ones with anticancer activity” (2010)

How the values were obtained:
Assay type in all cases: functional
SF-295 = experiment: Cytotoxicity against human SF295 cells assessed as cell growth at 10 uM after 48 hrs by sulforhodamine B assay; conditions: SF-295, 48 h, read-out: Activity
RPMI-8226 = experiment: Cytotoxicity against human RPMI8226 cells assessed as cell growth at 10 uM after 48 hrs by sulforhodamine B assay; conditions: RPMI-8226, 48 h, read-out: Activity
K562 = experiment: Cytotoxicity against human K562 cells assessed as cell growth at 10 uM after 48 hrs by sulforhodamine B assay; conditions: K562, 48 h, read-out: Activity
PC-3 = experiment: Cytotoxicity against human PC3 cells assessed as cell growth at 10 uM after 48 hrs by sulforhodamine B assay; conditions: PC-3, 48 h, read-out: Activity
UACC-62 = experiment: Cytotoxicity against human UACC62 cells assessed as cell growth at 10 uM after 48 hrs by sulforhodamine B assay; conditions: UACC-62, 48 h, read-out: Activity
HL-60(TB) = experiment: Cytotoxicity against human HL-60(TB) cells assessed as cell growth at 10 uM after 48 hrs by sulforhodamine B assay; conditions: HL-60, 48 h, read-out: Activity
SR = experiment: Cytotoxicity against human SR cells assessed as cell growth at 10 uM after 48 hrs by sulforhodamine B assay; conditions: read-out: Activity
EKVX = experiment: Cytotoxicity against human EKVX cells assessed as cell growth at 10 uM after 48 hrs by sulforhodamine B assay; conditions: read-out: Activity
SK-MEL-2 = experiment: Cytotoxicity against human SK-MEL-2 cells assessed as cell growth at 10 uM after 48 hrs by sulforhodamine B assay; conditions: SK-MEL-2, 48 h, read-out: Activity
OVCAR-4 = experiment: Cytotoxicity against human OVCAR4 cells assessed as cell growth at 10 uM after 48 hrs by sulforhodamine B assay; conditions: OVCAR-4, 48 h, read-out: Activity
T47D = experiment: Cytotoxicity against human T47D cells assessed as cell growth at 10 uM after 48 hrs by sulforhodamine B assay; conditions: read-out: Activity
A549 = experiment: Cytotoxicity against human A549 cells assessed as cell growth at 10 uM after 48 hrs by sulforhodamine B assay; conditions: A549, 48 h, read-out: Activity
NCI-H460 = experiment: Cytotoxicity against human NCI-H460 cells assessed as cell growth at 10 uM after 48 hrs by sulforhodamine B assay; conditions: NCI-H460, 48 h, read-out: Activity
HCT-15 = experiment: Cytotoxicity against human HCT15 cells assessed as cell growth at 10 uM after 48 hrs by sulforhodamine B assay; conditions: HCT-15, 48 h, read-out: Activity
MCF7 = experiment: Cytotoxicity against human MCF7 cells assessed as cell growth at 10 uM after 48 hrs by sulforhodamine B assay; conditions: MCF7, 48 h, read-out: Activity
MDA-MB-231 = experiment: Cytotoxicity against human MDA-MB-231 cells assessed as cell growth at 10 uM after 48 hrs by sulforhodamine B assay; conditions: MDA-MB-231, 48 h, read-out: Activity
[1] = Cytotoxicity against human Hs 578T cells assessed as cell growth at 10 uM after 48 hrs by sulforhodamine B assay; conditions: read-out: Activity
IGROV-1 = experiment: Cytotoxicity against human IGROV1 cells assessed as cell growth at 10 uM after 48 hrs by sulforhodamine B assay; conditions: IGROV-1, 48 h, read-out: Activity
OVCAR-8 = experiment: Cytotoxicity against human OVCAR8 cells assessed as cell growth at 10 uM after 48 hrs by sulforhodamine B assay; conditions: OVCAR-8, 48 h, read-out: Activity
786-0 = experiment: Cytotoxicity against human 786-0 cells assessed as cell growth at 10 uM after 48 hrs by sulforhodamine B assay; conditions: 786-0, 48 h, read-out: Activity
SN12C = experiment: Cytotoxicity against human SN12C cells assessed as cell growth at 10 uM after 48 hrs by sulforhodamine B assay; conditions: read-out: Activity
RXF 393 = experiment: Cytotoxicity against human RXF393 cells assessed as cell growth at 10 uM after 48 hrs by sulforhodamine B assay; conditions: RXF 393, 48 h, read-out: Activity
TK-10 = experiment: Cytotoxicity against human TK10 cells assessed as cell growth at 10 uM after 48 hrs by sulforhodamine B assay; conditions: TK-10, 48 h, read-out: Activity
LOX IMVI [2] = experiment: Cytotoxicity against human LOXIMVI cells assessed as cell growth at 10 uM after 48 hrs by sulforhodamine B assay; conditions: read-out: Activity
MDA-MB-435 = experiment: Cytotoxicity against human MDA-MB-435 cells assessed as cell growth at 10 uM after 48 hrs by sulforhodamine B assay; conditions: MDA-MB-435, 48 h, read-out: Activity
DU-145 = experiment: Cytotoxicity against human DU145 cells assessed as cell growth at 10 uM after 48 hrs by sulforhodamine B assay; conditions: DU-145, 48 h, read-out: Activity
SF-268 = experiment: Cytotoxicity against human SF268 cells assessed as cell growth at 10 uM after 48 hrs by sulforhodamine B assay; conditions: SF-268, 48 h, read-out: Activity
SNB-75 = experiment: Cytotoxicity against human SNB75 cells assessed as cell growth at 10 uM after 48 hrs by sulforhodamine B assay; conditions: SNB-75, 48 h, read-out: Activity
U-251 = experiment: Cytotoxicity against human U251 cells assessed as cell growth at 10 uM after 48 hrs by sulforhodamine B assay; conditions: U-251, 48 h, read-out: Activity
[3] = Cytotoxicity against human melanoma cells after 48 hrs by sulforhodamine B assay; conditions: Melanoma cell
How it was run: (§1)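 Cells plated at 5000–40,000/well according to doubling time, then held 24 h at 37 °C, 5% CO2, with time-zero plates TCA-fixed. DMSO stocks (400× top concentration) were diluted in medium containing 50 μg/ml gentamycin, giving five 10-fold or ½-log concentrations. After 48 h, adherent cells were fixed in 10% TCA and suspension cells in 16% TCA (final), stained with 0.4% SRB, read at 515 nm. GI50, TGI and LC50 were calculated per cell line.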

[4] = Cytotoxicity against human ovarian cancer cells after 48 hrs by sulforhodamine B assay; conditions: Cancer cell lines; how it was run: as §1
CCRF-CEM = experiment: Cytotoxicity against human CCRF-CEM cells after 48 hrs by sulforhodamine B assay
How it was run: (§2)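 Cells were plated at 5000–40,000/well according to doubling time and preincubated 24 h at 37 °C, 5% CO2. Time-zero plates were TCA-fixed. DMSO stocks were diluted in medium with gentamycin to five concentrations (10-fold or ½ log series) plus control, then incubated 48 h. Adherent cells were fixed with cold TCA (suspension cells with 16% final), stained with SRB, and read at 515 nm. GI50, TGI and LC50 were calculated per line.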

LOX IMVI [5] = experiment: Cytotoxicity against human LOXIMVI cells after 48 hrs by sulforhodamine B assay; how it was run: as §2
[6] = read-out: LC50 (the source's name)

SMILES: Cc1cc(=O)n(C(=O)COc2ccc3c(-c4ccccc4)cc(=O)oc3c2C)[nH]1
- growth at 10 µM (SF-295): -77.2%
- growth at 10 µM (RPMI-8226): -18.2%
- growth at 10 µM (K562): -24.1%
- growth at 10 µM (PC-3): -93%
- growth at 10 µM (UACC-62): -27.3%
- growth at 10 µM (HL-60(TB)): -66.6%
- growth at 10 µM (SR): 18.5%
- growth at 10 µM (EKVX): -33.6%
- growth at 10 µM (SK-MEL-2): -12.2%
- growth at 10 µM (OVCAR-4): -42.9%
- growth at 10 µM (T47D): -1.54%
- growth at 10 µM (A549): 0.69%
- growth at 10 µM (NCI-H460): 10.9%
- growth at 10 µM (HCT-15): 38.3%
- growth at 10 µM (MCF7): -14.4%
- growth at 10 µM (MDA-MB-231): -30%
- growth at 10 µM [1]: -4.17%
- growth at 10 µM (IGROV-1): -17.5%
- growth at 10 µM (OVCAR-8): -30.5%
- growth at 10 µM (786-0): -58.8%
- growth at 10 µM (SN12C): -69.3%
- growth at 10 µM (RXF 393): -37%
- growth at 10 µM (TK-10): -33.4%
- growth at 10 µM (LOX IMVI [2]): -61.8%
- growth at 10 µM (MDA-MB-435): -39.6%
- growth at 10 µM (DU-145): -56.3%
- growth at 10 µM (SF-268): 2.94%
- growth at 10 µM (SNB-75): -35.2%
- growth at 10 µM (U-251): -72.4%
- GI50 [3]: 4.65 µM
- TGI [3]: 43.2 µM
- CC50 [3, 6]: 72.4 µM
- GI50 [4]: 8.53 µM
- TGI [4]: 28.7 µM
- CC50 [4, 6]: 52 µM
- GI50 (CCRF-CEM): < 0.04 µM
- TGI (CCRF-CEM): 0.57 µM
- GI50 (LOX IMVI [5]): 1.99 µM
- TGI (LOX IMVI [5]): 3.88 µM
